Test [1] in a line: thallium flux activation in parental CHO cells, counter-screen for KCNQ1 potentiator project (AID 493006;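 active = duplicate-averaged activation above buffer control mean plus 5 SD of those controls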;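 as to activation: fluorescence ratio of max minus min over baseline after K+ and Tl+ depolarization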). The note with it: parental CHO-K1 cells, FluxOR thallium flux, at 10 µM; hits give high values. The method, boiled down:
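Material: parental CHO-K1 cells, FluxOR dye-loaded; Also added: Potassium/thallium depolarization pulse; Schedule: overnight 37 °C plating, 90 min dye, 20 min dark compound; Signal: kinetic FluxOR fluorescence, 10 s baseline, 110 s after stimulus.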
On the technique in general: A counterscreen serves to expose hits that act by an unwanted route or on another target.

Test [2] addresses Potassium voltage-gated channel subfamily KQT member 1 (Homo sapiens) (UniProt P51787). Briefly: KCNQ1 potassium channel potentiators, confirmation, FluxOR thallium flux, CHO cells, duplicates (AID 493007;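 active = potentiation averaged over duplicate wells exceeding buffer-only control mean by more than 3 SD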;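 as to outcome: cells depolarized by a potassium plus thallium sulfate stimulus after compound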). As to conditions: KCNQ1 cell line, FluxOR thallium flux fluorescence, at 10 µM; hits give high values, % of reference activator effect, buffer zero. The method, boiled down: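 System: KCNQ1-expressing CHO cell line; technique: kinetic thallium influx fluorescence with FluxOR dye, 10 s baseline, 110 s post-stimulus; timing: dye 90 min then compound 20 min, both at room temperature; controls: buffer-only wells as 0% and R-L3 activator as 100%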

Test [3] addresses Potassium voltage-gated channel subfamily KQT member 2 (Rattus norvegicus) (UniProt O88943). Briefly: rat KCNQ2 channel potentiation, selectivity assay for KCNQ1 potentiator project, KCNQ2-CHO-K1 cells (AID 493009).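 Also: assay conditions were tuned for KCNQ1 rather than KCNQ2 modulators; signal is max minus min fluorescence divided by baseline after thallium stimulus.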 As to conditions: FluxOR thallium flux fluorescence, at 10 µM; hits give high values, scaled: buffer 0, activator control 100.
The target of test [4] is Potassium voltage-gated channel subfamily KQT member 1 (Homo sapiens) (UniProt P51787). Briefly: KCNQ1 channel current potentiators, confirmation, orthogonal assay for KCNQ1 potentiator project, IonWorks patch clamp, KCNQ1-CHO cells (AID 493184;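 active = current rise at least 3 SD above the untreated control mean in each of two repeat wells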). The note with it: automated patch clamp current, at 10 µM; hits give high values. The method, boiled down: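 Test system: KCNQ1-expressing CHO cells. Medium: pH 7.4 external bath. Probe or stimulus: voltage step from -90 mV holding to +40 mV, 2,000 ms. Compound: 10 µM final, single point. Detection: automated perforated-patch electrophysiology. Read-out: percent current increase versus pre-compound level. Repeats: two replicates.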
For orientation: In patch-clamp work, channel activity is measured electrically.

For 30 compounds, outcome, activation and potentiation results are on record in PubChem BioAssay.

Activity calls are given as the source filed them.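 The calls were made as follows, unless noted: active = mean duplicate potentiation above the buffer control mean plus 5 SD of buffer wells; inactive = the rest.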

Chain of Potassium voltage-gated channel subfamily KQT member 1 (Homo sapiens) (P51787 whole entry, looked up): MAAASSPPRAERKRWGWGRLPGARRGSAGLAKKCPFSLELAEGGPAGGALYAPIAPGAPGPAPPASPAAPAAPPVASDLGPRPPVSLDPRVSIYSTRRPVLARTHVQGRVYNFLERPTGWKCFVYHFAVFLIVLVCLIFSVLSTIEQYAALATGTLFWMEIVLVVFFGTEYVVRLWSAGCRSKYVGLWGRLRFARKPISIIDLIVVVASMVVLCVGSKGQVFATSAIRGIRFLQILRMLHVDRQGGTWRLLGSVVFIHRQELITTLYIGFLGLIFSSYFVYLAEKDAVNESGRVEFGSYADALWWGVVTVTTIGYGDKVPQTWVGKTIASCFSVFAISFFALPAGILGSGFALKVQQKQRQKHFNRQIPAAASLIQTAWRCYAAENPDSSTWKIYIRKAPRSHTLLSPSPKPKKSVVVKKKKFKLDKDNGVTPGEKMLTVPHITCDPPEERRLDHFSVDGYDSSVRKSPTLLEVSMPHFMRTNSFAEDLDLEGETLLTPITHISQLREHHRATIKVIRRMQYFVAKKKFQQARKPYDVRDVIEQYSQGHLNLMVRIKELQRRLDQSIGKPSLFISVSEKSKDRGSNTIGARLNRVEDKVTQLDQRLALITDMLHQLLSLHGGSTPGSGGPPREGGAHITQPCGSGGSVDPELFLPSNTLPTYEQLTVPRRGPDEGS
Chain of Potassium voltage-gated channel subfamily KQT member 2 (Rattus norvegicus) (O88943 whole entry, looked up): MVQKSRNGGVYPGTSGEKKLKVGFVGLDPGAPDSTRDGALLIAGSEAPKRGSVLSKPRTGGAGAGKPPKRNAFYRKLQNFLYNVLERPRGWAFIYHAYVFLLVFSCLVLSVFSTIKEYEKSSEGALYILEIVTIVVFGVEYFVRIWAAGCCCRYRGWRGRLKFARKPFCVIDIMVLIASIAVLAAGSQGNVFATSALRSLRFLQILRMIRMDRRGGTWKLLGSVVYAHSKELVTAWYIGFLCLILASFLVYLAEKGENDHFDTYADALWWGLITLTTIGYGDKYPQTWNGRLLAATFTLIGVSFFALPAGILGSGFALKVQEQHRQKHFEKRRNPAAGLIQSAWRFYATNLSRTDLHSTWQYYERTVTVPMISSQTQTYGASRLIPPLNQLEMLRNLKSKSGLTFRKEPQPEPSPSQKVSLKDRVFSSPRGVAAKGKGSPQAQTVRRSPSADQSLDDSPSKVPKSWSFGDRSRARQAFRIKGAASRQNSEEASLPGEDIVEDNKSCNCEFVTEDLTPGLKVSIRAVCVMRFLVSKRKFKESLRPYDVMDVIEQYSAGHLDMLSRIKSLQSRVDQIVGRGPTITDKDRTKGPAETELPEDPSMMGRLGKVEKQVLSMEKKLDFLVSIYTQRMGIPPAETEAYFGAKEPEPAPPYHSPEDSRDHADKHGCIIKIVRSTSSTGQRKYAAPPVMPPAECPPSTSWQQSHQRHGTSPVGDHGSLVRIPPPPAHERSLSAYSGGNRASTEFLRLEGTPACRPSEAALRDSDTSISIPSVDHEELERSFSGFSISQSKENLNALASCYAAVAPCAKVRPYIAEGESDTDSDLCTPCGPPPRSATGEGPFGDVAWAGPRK

`CCN(c1ccccc1)S(=O)(=O)c1ccc(OC)c(NC(=O)COc2ccc(C(C)=O)cc2)c1`: the outcome in test [1], in test [2], in test [3] and in test [4] was inactive.
`CCN(Cc1cc2cc(OC)ccc2[nH]c1=O)C(=O)c1ccncc1`: the result in test [1], in test [2], in test [3] and in test [4] was inactive.
For the compound `CCOc1cc(CNCCCN2CCOCC2)ccc1OCC(=O)NC(C)(C)C`, the result in test [1], in test [2], in test [3] and in test [4] was inactive.
Regarding `COc1ccc(CN2CCCC(CNC(=O)c3ccc(F)cc3)C2)c(C)c1C` (stereo not given), the outcome in test [1], in test [2], in test [3] and in test [4] was inactive.
In the case of `COc1ccc(C)cc1NC(=O)C(=O)NNC(=O)COc1ccc(Cl)cc1`, the activation in test [1] is 166% (active). The potentiation in test [2] is 195% (active); in test [3], 258% (active). In addition, the outcome in test [4] was inactive.
For `Fc1ccccc1C(c1nnnn1C1CCCC1)N1CCN(Cc2ccccc2)CC1` (stereo not given), the outcome in test [1], in test [2], in test [3] and in test [4] was inactive.
On to `CCn1ncc(CN2CCC(C(=O)Nc3cccc(-c4cccc(F)c4)c3)CC2)c1C`, for which the result in test [1], in test [2], in test [3] and in test [4] was inactive.
`C=CCN(CC=C)C(=S)NC(=O)c1ccc(OC)cc1`: in test [1], the activation was 187% (active). In addition, the potentiation in test [2] is 43.5% (active); in test [3] it was 162% (active). Moreover, the outcome in test [4] was inactive.
On to `Oc1c(CN2CCN(c3ccccn3)CC2)cc(Cl)c2cccnc12`, for which the activation in test [1] was 148% (active). The potentiation was 35% (active) in test [2] and 172% (active) in test [3]. Also, the outcome in test [4] was inactive.
Regarding `CCCS(=O)(=O)c1c(S(=O)(=O)CCC)c2ccc(C(N)=O)cn2c1C(=O)c1ccccc1`, the result in test [1], in test [2], in test [3] and in test [4] was inactive.
Take `C/C(N)=C(/C#N)C(=O)COc1ncnc2ccc(Br)cc12`: the outcome in test [1], in test [2], in test [3] and in test [4] was inactive.
Regarding `O=C(NC(=S)Nc1ccccc1)c1csnn1`, in test [1], the activation was 588% (active). Further, the potentiation was 260% (active) in test [2] and 642% (active) in test [3]. Also, in test [4], the result was inactive.
As for `N=c1sccn1CC(=O)N1N=C(c2ccc(Cl)cc2)CC1c1ccco1` (stereo not given), the result in test [1], in test [2], in test [3] and in test [4] was inactive.
As for `CCOC(=O)NC(=S)Nc1ccc(C(C)(C)C)cc1`, the result in test [1], in test [3] and in test [4] was inactive. In addition, the potentiation in test [2] was 20% (active).
Turning to `CC1CN(S(=O)(=O)c2ccc(Cl)c(C(F)(F)F)c2)CC(C)O1` (stereo not given), the result in test [1], in test [2], in test [3] and in test [4] was inactive.
Regarding `S=c1[nH]nc(-c2cccs2)n1/N=C/c1c(Cl)cccc1Cl`, the result in test [1] and in test [4] was inactive. The potentiation in test [2] is 30% (active); in test [3], 196% (active).
Turning to `CC(C)c1nc(Cl)c(C#N)c2c1CCC2`, the outcome in test [1], in test [2], in test [3] and in test [4] was inactive.
In the case of `CCOc1ccc2[nH]c(=O)c(CN(CCN3CCCC3)C(=S)Nc3ccccc3OCC)cc2c1`, in test [1], the activation was 137% (active). Further, the outcome in test [2] and in test [4] was inactive. In addition, the potentiation in test [3] is 164% (active).
As to `Cc1cc(/C=C2\C(=N)N3N=C(C(C)C)SC3=NC2=O)c(C)n1Cc1ccccc1`, the result in test [1], in test [2], in test [3] and in test [4] was inactive.
As for `CCOC(=O)C(=Cc1cc(=O)c(OC)co1)C(=O)OCC`, the outcome in test [1], in test [2], in test [3] and in test [4] was inactive.
Regarding `COc1cccc(C(=O)NC(=S)Nc2ccc3c4c(cccc24)CC3)c1`, the outcome in test [1], in test [3] and in test [4] was inactive. For the same compound, the potentiation in test [2] is 25.5% (active).
In the case of `Cc1sc2ncnc(SCC(=O)c3ccc(O)cc3O)c2c1C`, the activation in test [1] is 150% (active). Further, the results for the potentiation in test [2] and in test [3] were 20.5% (active) and 176% (active), respectively. Further, in test [4], the outcome was inactive.
Consider `Cc1ccc(Cc2cnc(N3C(=N)SC(c4ccccc4)C3=O)s2)cc1` (stereo not given), for which the result in test [1], in test [2], in test [3] and in test [4] was inactive.
For `COc1ccc(CCNC(=O)c2ccc(N(C)S(=O)(=O)c3ccc(C)cc3)cc2)cc1OC`, the result in test [1], in test [2], in test [3] and in test [4] was inactive.
On to `COc1ccc(NC(=S)NC(=O)c2ccc(Br)o2)cc1`, for which, in test [1], the activation is 146% (active). The potentiation was 45.5% (active) in test [2] and 195% (active) in test [3]. Besides, the outcome in test [4] was inactive.
In the case of `O=C(NC(=S)Nc1ccccc1F)c1ccc(Br)o1`, in test [1], the activation was 230% (active). In addition, the potentiation in test [2] is 55.5% (active); in test [3], 261% (active). Further, the outcome in test [4] was inactive.
With `O=C(c1c[nH]c(C(=O)C(Cl)(Cl)Cl)c1)c1ccc(F)cc1Cl`, the activation in test [1] was 145% (active). Moreover, the potentiation in test [2] is 47% (active); in test [3], 160% (active). For the same compound, in test [4], the outcome was inactive.
As for `O=C(NNC(=S)NC(=O)c1sc2ccccc2c1Cl)c1ccc(Cl)cc1`, in test [1], the activation was 320% (active). The potentiation is 168% (active) in test [2] and 319% (active) in test [3]. For the same compound, the result in test [4] was inactive.
As to `Cc1ccc(-c2c(=O)n(O)c3ccccc3[n+]2[O-])cc1`, the activation in test [1] was 202% (active). The potentiation is 25% (active) in test [2] and 184% (active) in test [3]. Besides, the outcome in test [4] was inactive.
Turning to `CCC(C)c1ccccc1NC(=S)NC(=O)c1ccco1` (stereo not given), in test [1], the activation was 400% (active). Further, the potentiation was 114% (active) in test [2] and 431% (active) in test [3]. Also, the result in test [4] was inactive.
